Experimental data of several laboratories.
Lines come from different studies, so protocols differ.
Target: Mitogen-activated protein kinase 6 (MAPK6, Homo sapiens, UniProt Q16659)

| Structure (SMILES) | observed | technique | tested at | remaining binding [%] |
| --- | --- | --- | --- | --- |
| Cc1cnc(Nc2ccc(C(=O)N3CCC(N4CCCC4)CC3)cc2)nc1-c1cc2ccccc2s1 | binding | competition with immobilised ligand | 1 µM | 0.1 |
| CCN1CCN(Cc2ccc(C(=O)Nc3ccc(C)c(Oc4ccc5c(c4)CC(=O)N5)c3)cc2C(F)(F)F)CC1 | binding | competition with immobilised ligand | 1 µM | 100 |
| CC(C)CC(=O)N1CCc2nc(-c3ccc(Br)cc3)nc(N(C)Cc3ccccc3)c2C1 | cell-free assay | competition with immobilised ligand | 0.1 µM | 100 |
| CC1CCCN1c1nccc(-c2cnn3ncccc23)n1 (stereo not shown) | binding |  | 1 µM | 89 |
| Cc1c[nH]c2nccc(Oc3c(F)cc(Nc4cc(Cl)nc(N)n4)cc3F)c12 | cell-free assay | competition with immobilised ligand | 0.1 µM | 95 |
| Nc1ncc2c(n1)-c1c([nH]c3ccc(C#CC4CC4)cc13)CCCC2 | binding | competition with immobilised ligand | 1 µM | 100 |
| FC(F)(F)Oc1cccc(-c2cnc3ccc(-c4ccncc4)nn23)c1 | cell-free assay | competition with immobilised ligand | 5 µM | 91 |
| C[C@@H]1CCN(c2nccc(-c3cnn4ncccc34)n2)C1 | binding |  | 1 µM | 100 |
| O=C(c1ccc(Nc2ncc(Cl)c(-c3ccc(Cl)s3)n2)cc1)N1CCC(N2CCCC2)CC1 | binding | competition with immobilised ligand | 1 µM | 0 |
| CN(c1nccc(-c2cnn3ncccc23)n1)C1CC1 | binding |  | 1 µM | 87 |
| CCCCN(CCCC)C(=O)CN1C[C@H](c2cc(OC)c3c(c2)OCO3)[C@@H](C(=O)O)[C@@H]1CC(C)(C)CCC | cell-free assay | competition with immobilised ligand | 1 µM | 100 |
| O=C(c1ccc(Nc2ncc(Cl)c(-c3cc4ccccc4s3)n2)cc1)N1CCC(N2CCCC2)CC1 | binding | competition with immobilised ligand | 1 µM | 0 |
| Cc1nc(C2CCN(C(=O)c3ccc(OC(F)(F)F)cc3N)CC2)c2ncc(N3CCN(C)CC3)cc2n1 | cell-free assay | competition with immobilised ligand | 1 µM | 100 |
| CN(C)c1nccc(-c2cnn3ncccc23)n1 | binding |  | 1 µM | 100 |
| c1cncc(-c2cccc(Nc3nccc(NC4CCCCC4)n3)c2)c1 | binding | competition with immobilised ligand | 10 µM | 100 |
| N[C@H]1CCN(c2nccc(-c3cnn4ncccc34)n2)C1 | binding |  | 1 µM | 98 |
| Cn1nc(C(=O)NCc2ccc(C(=O)O)cc2)cc1-c1ccc2[nH]ccc2c1 | cell-free assay | competition with immobilised ligand | 0.1 µM | 100 |
| CNC(=O)[C@@H]1CC[C@@H](n2c(-c3ccc4cnccc4c3)nc3ccc(C(=O)NCc4cccc(C(N)=O)c4)cc32)C1 | binding | competition with immobilised ligand | 1 µM | 100 |
| N#CC1(c2ccccn2)CCN(Cc2cc(C(=O)N3CCCC3)c(=O)n3ccccc23)CC1 | cell-free assay | competition with immobilised ligand | 1 µM | 79 |
| O=C(NCC1CCOCC1)c1n[nH]cc1NC(=O)c1c(F)cccc1F | binding | competition with immobilised ligand | 1 µM | 86 |
| CN(C(=O)c1ccccc1)c1cc(N(C)c2ccc3c(c2)CCc2ccc(C(=O)NCCN4CCOCC4)cc2C3=O)ccc1F | cell-free assay | competition with immobilised ligand | 1 µM | 100 |
| COc1ccnn2ncc(-c3ccnc(N(C)C)n3)c12 | binding |  | 1 µM | 85 |
